Data set [1] relates to TGF-β1-induced A549 cells. The data set is described as follows: Marker expression. Conditions: n = 3; for miR-23b-5p expression after inhibitor treatment: 10 μmol/L pretreatment, qPCR. Type of data set: cell-based, human. Put shortly: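 A549 in RPMI 1640 + 10% FBS, plated 24 h, serum-starved overnight. Three pathway inhibitors at 10 μmol/L added 30 min before TGF-β1 (5 ng/mL) plus test peptide. Harvest: RNA/protein at 48 h, phosphoproteins at 1 h. Western: 30 μg protein, 10% SDS-PAGE, ECL, GAPDH-normalised. qPCR: 2−ΔΔCt with GAPDH (mRNA) or U6 (miRNA) reference. At least three independent replicates, mean ± SD.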
On the technique in general: Real-time PCR tracks product formation cycle by cycle.

The next data set has as its system NIH3T3 cells. Put plainly: MTT cell cytotoxicity assay, NIH3T3. To be noted: 10–160 μmol/L, 24 h, n = 3. Type of data set: cell-based, murine. Background: Tetrazolium dyes change colour on reduction, which living cells bring about.

Regarding `COc1cccc(-c2cc(=O)c3ccccc3o2)c1N` [PD98059], in data set [1], the “miR-23b-5p expression after inhibitor treatment” value is recorded as “reduced”. In addition, in data set [1] (10 μmol/L, 30 min pretreatment, Western blot), the “AQP5 expression after inhibitor pretreatment” value is “elevated”.
`C[S+]([O-])c1ccc(-c2nc(-c3ccncc3)c(-c3ccc(F)cc3)[nH]2)cc1` (stereo not drawn) [SB203580]: the “miR-23b-5p expression after inhibitor treatment” value in data set [1] was “reduced”.
Turning to DHAAPQIR-NH2 [DR3d4dA], the “Cytotoxicity against NIH3T3 cells” value with NIH3T3 cells is “no toxicity”.
DHANPQIR-NH2 [DR3dA]: the “Cytotoxicity against NIH3T3 cells” value in the data set on NIH3T3 cells was “no toxicity”.
As for DHNAPQIR-NH2 [DR4dA], the “Cytotoxicity against NIH3T3 cells” value with NIH3T3 cells is “no toxicity”.

The values above are taken from publication PMC9979266 (Acta Pharmaceutica Sinica. B, 2022).
